# T cruzi intra: inhibitors of intracellular Trypanosoma cruzi. intracellular Trypanosoma cruzi in host cells, plate reader. 22,000 tested, 4.9% active. activity score (inhibition), % at 5.01 µM; in the data active means activity score above about 55%;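 further: parasites and compound incubated about four days before reading; 0% = median of neutral control wells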
# A1 apoptosis 2: A1 inhibition read as caspase activation | caspase activation, % (test concentration not listed) | MEF A1-2A-BIM cells, caspase-Glo luminescence, 3 h; percent of clofoctol response, DMSO zero | 24,000 tested, under 10 active; in the data active means caspase activation above about 5.9%
#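 Material: A1-2A-BIM-expressing MEF cells. Buffer or medium: RPMI-1640 plus 10% FBS. Incubation: cells settled overnight, compound exposure 3 h at 37 °C, 5% CO2. Signal: Caspase-Glo 3/7 luminescence, 1 h at room temperature.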
# INS-1E ATP HTS: INS-1E beta cell protection from cytokine death; INS-1E cytokine-induced death, ATP luminescence, 48 h; normalised: neutral wells 0, positive control 100; protection from cytokine-induced ATP loss, % at 10 µM; 20,000 tested, 0.1% active;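 active means mean replicate protection from cytokine-induced ATP loss at least 50% and at least 75% of replicates each reaching 50%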
#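 Assay system: INS-1E rat insulinoma cells. Amount: 8000 cells per well. Medium: phenol-red-free RPMI with 5% fetal bovine serum. Reagent: IL-1β, TNF-α and IFN-γ cytokine mix. Doses: one compound concentration, pin transfer. Schedule: 48 h co-treatment, 10 min post-lysis read. Detection: CellTiter-Glo luminescence measuring cellular ATP.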
# The depositor's hits bear a star; nt = no result given. This is one part of a sample in which hits are shown more often than they occur.
SMILES,T cruzi intra,A1 apoptosis 2,INS-1E ATP HTS
COc1ccc(S(=O)(=O)Nc2ccc3c(c2)CC(=O)N([C@@H](C)CO)C[C@@H](C)[C@@H](CN(C)Cc2ccc4c(c2)OCO4)O3)cc1,4,0,-4
C[C@H](CO)N1C[C@H](C)[C@H](CN(C)S(=O)(=O)c2ccccc2)OCCCC[C@H](C)Oc2ccc(NC(=O)Nc3ccc(C(F)(F)F)cc3)cc2C1=O,nt,0,nt
C[C@H](CO)N1C[C@H](C)[C@H](CN(C)Cc2ccc(Cl)c(Cl)c2)Oc2c(NC(=O)c3nc4ccccc4s3)cccc2C1=O,60*,-1,-41
Cc1noc(C)c1S(=O)(=O)Nc1ccc2c(c1)CC(=O)N([C@@H](C)CO)C[C@@H](C)[C@@H](CN(C)Cc1ccc(Cl)c(Cl)c1)O2,61*,nt,-9
COc1ccc(CN(C)C[C@H]2Oc3ccc(NC(=O)NC4CCCCC4)cc3C(=O)N([C@H](C)CO)C[C@@H]2C)cc1,2,-1,-4
C[C@H]1CN([C@@H](C)CO)C(=O)c2cccc(NC(=O)c3nc4ccccc4s3)c2O[C@H]1CN(C)S(=O)(=O)c1ccccc1,77*,nt,-39
C[C@H](CO)N1C[C@H](C)[C@@H](CN(C)Cc2ccc(Oc3ccccc3)cc2)Oc2c(NC(=O)c3ccc(-c4nccs4)cc3)cccc2C1=O,67*,0,-17
C[C@H](CO)N1C[C@H](C)[C@@H](CN(C)C(=O)c2ccccc2)OCCCC[C@H](C)Oc2ccc(NC(=O)Nc3ccccc3)cc2C1=O,nt,0,nt
C[C@H]1CN([C@@H](C)CO)C(=O)c2cccc(NC(=O)Nc3ccc4c(c3)OCO4)c2O[C@H]1CN(C)Cc1ccc2c(c1)OCO2,-17,nt,-12
CC(C)NC(=O)Nc1cccc2c1O[C@H](CN(C)Cc1ccc(Oc3ccccc3)cc1)[C@@H](C)CN([C@H](C)CO)C2=O,34,1,-21
COc1ccc(/C=N/NC(=O)CCCCCCC(=O)Nc2ccccc2O)c(O)c1,26,nt,-6
COc1ccc(CN(C)C[C@H]2Oc3ccc(NC(=O)C4CCCCC4)cc3CC(=O)N([C@H](C)CO)C[C@H]2C)cc1,-1,-1,-6
Cc1ccc(S(=O)(=O)N(C)C[C@@H]2Oc3ccc(NC(=O)c4ccncc4)cc3C(=O)N([C@H](C)CO)C[C@H]2C)cc1,-14,nt,2
C[C@@H]1CN([C@H](C)CO)C(=O)c2cccc(NC(=O)Nc3ccc(C(F)(F)F)cc3)c2O[C@H]1CN(C)C(=O)Nc1ccc2c(c1)OCO2,66*,0,-56
C[C@@H]1CN([C@@H](C)CO)C(=O)c2cccc(NC(=O)C3CC3)c2O[C@@H]1CN(C)Cc1ccc(C(=O)Nc2ccccc2N)cc1,26,nt,59*
COc1ccc(S(=O)(=O)Nc2ccc3c(c2)CC(=O)N([C@@H](C)CO)C[C@H](C)[C@@H](CN(C)Cc2ccc(-c4ccccc4)cc2)O3)cc1,73*,nt,-66
Cc1ccc(S(=O)(=O)N(C)C[C@@H]2Oc3ccc(NS(=O)(=O)c4cccs4)cc3CC(=O)N([C@@H](C)CO)C[C@@H]2C)cc1,18,-1,-4
C[C@H](CO)N1C[C@H](C)[C@H](CN(C)Cc2ccc3c(c2)OCO3)Oc2ncc(-c3ccc(F)cc3)cc2C1=O,19,0,nt
Cc1noc(C)c1NC(=O)Nc1ccc2c(c1)CC(=O)N([C@H](C)CO)C[C@@H](C)[C@@H](CN(C)C(=O)Nc1c(C)noc1C)O2,-20,-1,11
C[C@@H]1CN([C@H](C)CO)C(=O)c2cccc(NS(=O)(=O)c3ccc(Cl)cc3)c2O[C@@H]1CN(C)C(=O)Nc1ccc(C(F)(F)F)cc1,2,1,-33
C[C@@H]1CN([C@@H](C)CO)C(=O)Cc2cc(NC(=O)Nc3cccc4ccccc34)ccc2O[C@@H]1CN(C)Cc1ccc(-c2ccccc2)cc1,50,nt,1
C[C@H](CO)N1C[C@H](C)[C@@H](CN(C)S(=O)(=O)c2cccs2)Oc2c(NC(=O)c3nc4ccccc4s3)cccc2C1=O,57*,0,-6
C[C@H]1CN([C@@H](C)CO)C(=O)Cc2cc(NC(=O)Nc3cccc4ccccc34)ccc2O[C@H]1CN(C)Cc1ccc(C(F)(F)F)cc1,73*,nt,-81
C[C@@H]1CN([C@@H](C)CO)C(=O)Cc2cc(NC(=O)Cc3cn(C)c4ccccc34)ccc2O[C@@H]1CN(C)Cc1ccc(C(=O)Nc2ccccc2N)cc1,nt,0,nt
C[C@H]1CN([C@@H](C)CO)C(=O)c2cccc(NC(=O)C3CCCCC3)c2O[C@@H]1CN(C)Cc1ccc(Oc2ccccc2)cc1,67*,nt,-36
COc1ccc(NC(=O)Nc2ccc3c(c2)C(=O)N([C@H](C)CO)C[C@H](C)[C@H](CN(C)Cc2ccc(C(F)(F)F)cc2)OCCCC[C@@H](C)O3)cc1,71*,nt,-4
C[C@@H]1CCCCO[C@@H](CN(C)Cc2ccc(C(=O)Nc3ccccc3N)cc2)[C@@H](C)CN([C@H](C)CO)C(=O)c2cc(NC(=O)Nc3ccc(F)cc3)ccc2O1,9,nt,-3
C[C@H]1CN([C@@H](C)CO)C(=O)c2cc(NS(=O)(=O)c3ccc(Cl)cc3)ccc2O[C@H]1CN(C)S(=O)(=O)c1ccc(Cl)cc1,44*,nt,nt
